Experimental findings from ChEMBL document CHEMBL3588803, “Design, synthesis and pharmacology of 1,1-bistrifluoromethylcarbinol derivatives as liver X receptor β-selective agonists” (Bioorg Med Chem Lett, 2015) are described below.

Data set [1] has as its target T1, Oxysterols receptor LXR-alpha (Homo sapiens, UniProt Q13133).
T1 sequence (Q13133 whole entry): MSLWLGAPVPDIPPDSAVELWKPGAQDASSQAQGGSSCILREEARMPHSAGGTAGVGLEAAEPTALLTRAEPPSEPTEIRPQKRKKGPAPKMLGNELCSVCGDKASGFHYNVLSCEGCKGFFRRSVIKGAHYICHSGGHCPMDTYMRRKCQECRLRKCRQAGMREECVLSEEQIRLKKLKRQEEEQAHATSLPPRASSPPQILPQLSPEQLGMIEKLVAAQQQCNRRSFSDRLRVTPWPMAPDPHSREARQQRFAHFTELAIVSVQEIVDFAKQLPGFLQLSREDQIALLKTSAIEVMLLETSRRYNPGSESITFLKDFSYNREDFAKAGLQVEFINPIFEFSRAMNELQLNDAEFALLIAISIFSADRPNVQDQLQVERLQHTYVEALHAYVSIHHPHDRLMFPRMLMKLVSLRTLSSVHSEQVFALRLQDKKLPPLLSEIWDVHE
Briefly: Agonist activity at LXRalpha (unknown origin) expressed in CHOK1 cells incubated for 24 hrs by GAL4-responsive luciferase reporter gene assay. Type of data set: cell-based, CHO-K1. A digest of the protocol: (§1)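 CHO-K1 cells carrying the GAL4-responsive pG5luc reporter and a GAL4-LXR LBD construct were seeded at 20,000 cells/well in HAM-F12 with 10% immobilized fetal bovine serum, penicillin G and streptomycin, at 37 °C and 5% CO2. After 24 h, compound was added at 0.01–30 µM for a further 24 h. Luminescence was read with Bright-Glo substrate. EC50 is the mean of two independent experiments.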

The target of data set [2] is T2, Oxysterols receptor LXR-alpha (Homo sapiens) (UniProt Q13133).
T2 sequence (whole entry): T1 sequence (Q13133 whole entry)
Description: Agonist activity at LXRalpha (unknown origin) expressed in CHOK1 cells incubated for 24 hrs by GAL4-responsive luciferase reporter gene assay relative to 10 uM T0901317. The format is cell-based. Conditions: CHO-K1. In a few lines:
(§2)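 The GAL4-LXR LBD luciferase reporter was run in CHO-K1 cells. Cells were seeded at 20,000/well in HAM-F12 with 10% immobilized FBS and antibiotics for 24 h, then exposed to compound at 0.01, 0.1, 1, 10 and 30 µM for 24 h, with a Bright-Glo luminescence read-out. Values are means of two independent experiments.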
(In a reporter assay the amount or activity of a reporter protein is the signal.)

The target in data set [3] is T3, Oxysterols receptor LXR-beta (Homo sapiens, UniProt P55055).
T3 sequence (P55055 whole entry): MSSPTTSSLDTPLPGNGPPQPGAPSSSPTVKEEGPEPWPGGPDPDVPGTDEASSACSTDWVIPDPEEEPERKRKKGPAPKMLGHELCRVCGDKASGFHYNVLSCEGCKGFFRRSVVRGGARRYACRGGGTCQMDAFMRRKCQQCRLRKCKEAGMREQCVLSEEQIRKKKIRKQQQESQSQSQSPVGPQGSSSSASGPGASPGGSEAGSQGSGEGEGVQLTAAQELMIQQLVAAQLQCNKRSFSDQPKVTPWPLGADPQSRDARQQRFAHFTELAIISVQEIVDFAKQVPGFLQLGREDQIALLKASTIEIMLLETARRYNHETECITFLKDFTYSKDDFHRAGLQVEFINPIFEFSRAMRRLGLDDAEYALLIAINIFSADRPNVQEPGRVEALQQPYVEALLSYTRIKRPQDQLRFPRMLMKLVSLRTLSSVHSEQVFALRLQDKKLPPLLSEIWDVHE
Briefly: Agonist activity at LXRbeta (unknown origin) expressed in CHOK1 cells incubated for 24 hrs by GAL4-responsive luciferase reporter gene assay. The format is cell-based, CHO-K1. A digest of the protocol:
as §1

In data set [4] the target is T4, Oxysterols receptor LXR-beta (Homo sapiens) (UniProt P55055).
T4 sequence (whole entry): T3 sequence (P55055 whole entry)
Briefly: Agonist activity at LXRbeta (unknown origin) expressed in CHOK1 cells incubated for 24 hrs by GAL4-responsive luciferase reporter gene assay relative to 10 uM T0901317. Type of data set: cell-based. As to conditions: CHO-K1. A digest of the protocol: as §2

Data set [5] can be described thus: Clearance in mouse hepatic microsomes. Type of data set: ADME. Conditions: liver microsomes, read-out: CLH. For orientation: Microsomes from liver hold many membrane-bound enzymes, among them those of drug oxidation.
A short description of data set [6]: Clearance in hamster hepatic microsomes. The format is ADME. As to conditions: cricetinae, liver microsomes; read-out: CLH.
The nature of data set [7]: Clearance in human hepatic microsomes. As to conditions: liver microsomes, read-out: CLH. The format is ADME.
In data set [8] the test system is Syrian golden hamster. Description: Drug level in CE-2 chow diet-fed golden Syrian hamster treated with 100 mg/kg, po 3-(4-(4-(1,1,1,3,3,3-Hexafluoro-2-hydroxypropan-2-yl)-2,6-di-n-propylphenoxy)-butyl)-5-(4-(1-methylethoxy)phenyl)-5-methylimidazolidine-2,4-dione assessed as compound formation after 0.5 to 24 hrs by HPLC-LC-MS/MS method. Type of data set: ADME, organism-based, Mesocricetus auratus. Conditions: in vivo.

The test system of data set [9] is Hamster. Briefly: Increase in ABCA1 gene expression in Bio F1B hamster intestine at 10 mg/kg, po. Type of data set: functional, Cricetinae.
The test system of data set [10] is Hamster. Briefly: Increase in ABCA1 gene expression in Bio F1B hamster peripheral blood at 10 mg/kg, po. Type of data set: functional, Cricetinae.
For data set [11], the system named is Hamster. Briefly: Increase in ABCG5 gene expression in Bio F1B hamster intestine at 10 mg/kg, po. The format is functional, Cricetinae.
In data set [12] the test system is Hamster. Briefly: Increase in ABCG8 gene expression in Bio F1B hamster intestine at 10 mg/kg, po. The format is functional, Cricetinae.
For data set [13], the system named is Hamster. Description: Hypolipidemic effect in Bio F1B hamster fed with high fat and cholesterol diet assessed as total cholesterol level at 10 mg/kg, po relative to control. The format is functional, Cricetinae.
For data set [14], the system named is Hamster. Briefly: Hypolipidemic effect in Bio F1B hamster fed with high fat and cholesterol diet assessed as HDL-cholesterol level at 10 mg/kg, po relative to control. Type of data set: functional, Cricetinae.
In data set [15] the test system is Hamster. Description: Hypolipidemic effect in Bio F1B hamster fed with high fat and cholesterol diet assessed as LDL-cholesterol level at 10 mg/kg, po relative to control. The format is functional, Cricetinae.
For data set [16], the system named is Hamster. Description: Effect in lipid profiles in Bio F1B hamster fed with high fat and cholesterol diet assessed as triglyceride level at 10 mg/kg, po relative to control. Type of data set: organism-based. Conditions: cricetinae, in vivo.
In data set [17] the test system is Hamster. Description: Hypolipidemic effect in Bio F1B hamster fed with high fat and cholesterol diet assessed as lipid-accumulation area in aortic arch at 10 mg/kg, po relative to control. Type of data set: functional, Cricetinae.
For data set [18], the target named is T3, Oxysterols receptor LXR-beta. Briefly: Agonist activity at LXRbeta (unknown origin).

For orientation: EC50 means the concentration that produces a half-maximal response. What is called Emax is the maximal effect, on the per cent scale that the assay sets. Turning to `CCCc1cc(C(O)(C(F)(F)F)C(F)(F)F)ccc1OCCCCN1C(=O)NC(C)(c2ccc3c(c2)OCO3)C1=O` (centres undefined), the EC50 in data set [1] came out at 1700 nM; in data set [3], 500 nM. Further, the results for the Emax in data set [2] and in [4] were 54% and 118%, respectively. The microsomal CLint came out at 73 µL/min/mg in [5], 351 µL/min/mg in [6] and 31 µL/min/mg in data set [7].

Consider `CCCc1cc(C(O)(C(F)(F)F)C(F)(F)F)cc(CCC)c1OCCCCN1C(=O)NC(CC)(c2ccc3c(c2)OCO3)C1=O` (centres undefined), for which the half-maximal effective concentration (EC50) in data set [1] stood at 600 nM; in data set [3], 700 nM. Further, the maximum response (Emax) in data set [2] and in [4] was 118% throughout.

As to `CCCc1cc(C(O)(C(F)(F)F)C(F)(F)F)cc(CCC)c1OCCCCN1C(=O)NC(C)(c2ccc3c(c2)OCO3)C1=O` (centres undefined), the EC50 in data set [1] stood at 400 nM; in [3], 100 nM. Moreover, the Emax was found to be 89% in data set [2] and 101% in data set [4].

Regarding `CCCc1cc(C(O)(C(F)(F)F)C(F)(F)F)cc(CCC)c1OCCCC(=O)O`, in data set [8], the Drug metabolism result is recorded as “metabolite_detected”.

As to `O=S(=O)(c1ccccc1)N(CC(F)(F)F)c1ccc(C(O)(C(F)(F)F)C(F)(F)F)cc1` [T091317], the “fold change (FC)” value in [9] was 3.4; in data set [10], 1.3; in [11] it was 1.5; in data set [12] it was 1.4. Also, the Activity is recorded as 124% in [13]; 76% in [14]; 75% in data set [15]; 251% in [16]; 40% in data set [17].

For `CCCc1cc(C(O)(C(F)(F)F)C(F)(F)F)ccc1OCCCCN1C(=O)NC(CC)(c2ccc3c(c2)OCO3)C1=O` (centres undefined), the EC50 in [1] turned out to be 1500 nM; in data set [3], 700 nM. In addition, the values for the Emax in data set [2] and in data set [4] were 72% and 172%, respectively.

In data set [18], `O=C(O)Cc1cccc(OCCCN(Cc2cccc(C(F)(F)F)c2Cl)CC(c2ccccc2)c2ccccc2)c1` showed an EC50 of 400 nM.

As to `CCCc1cc(C(O)(C(F)(F)F)C(F)(F)F)ccc1OCCCCN1C(=O)NC(CCC)(c2ccc3c(c2)OCO3)C1=O` (centres undefined), the EC50 was determined as 2300 nM in [1] and 1300 nM in [3]. The Emax in [2] was 42%; in data set [4], 72%.
